Reference: ChEMBL document CHEMBL3804820, “2-hydroxyisoquinoline-1,3(2H,4H)-diones (HIDs) as human immunodeficiency virus type 1 integrase inhibitors: Influence of the alkylcarboxamide substitution of position 4” (Eur J Med Chem, 2016)

Experiments:
[1] = target: T1, Human immunodeficiency virus type 1 integrase (Human immunodeficiency virus 1, UniProt Q7ZJM1); test: Inhibition of HIV1 integrase 3'-processing activity using 5'-ACTGCTAGAGATTTTCCACACTGACTAAAAGGGTC-[biotin]3' as substrate incubated for 1 hr by ELISA
[2] = Cytotoxicity against human HepG2 cells assessed as reduction in mitochondrial membrane potential at 100 uM after 72 hrs by fluorescent image analysis relative to untreated control; format: cell-based; conditions: read-out: INH
In short: (§1)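 Contract in vitro cytotoxicity panel covering cell number, intracellular free calcium, nuclear size, membrane permeability and mitochondrial membrane potential. Compounds tested at 1.0, 30.0 and 100.0 µM; values are percentage change versus untreated control, and IC50 where derived.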

HepG2 [3] = test: Cytotoxicity against human HepG2 cells assessed as increase in intracellular free calcium level at 100 uM after 72 hrs by fluorescent image analysis relative to untreated control; format: cell-based; conditions: hepg2, 72 h; in short: as §1
MDCK-II = test: Inhibition of human P-gp expressed in MDCK2-MDR1 cells assessed as reduction in calcien-AM efflux at 30 uM incubated for 20 mins by fluorimetry relative to control; format: cell-based
In short: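 P-gp efflux inhibition in MDR1-MDCKII cells with calcein AM substrate, tested up to 100.0 µM. Read as percentage inhibition of control.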

[4] = Cytotoxicity against human HepG2 cells assessed as reduction in nuclear size at 100 uM after 72 hrs by fluorescent image analysis relative to untreated control; format: cell-based; conditions: read-out: INH; in short: as §1
CYP1A2 = target: T2, CYP1A2 (Homo sapiens, UniProt P05177); test: Inhibition of human recombinant CYP1A2 using CEC as substrate at 10 uM incubated for 30 mins by fluorimetry relative to control; format: ADME; conditions: recombinant CYP1A2, probe CEC
T2 sequence (P05177 whole entry): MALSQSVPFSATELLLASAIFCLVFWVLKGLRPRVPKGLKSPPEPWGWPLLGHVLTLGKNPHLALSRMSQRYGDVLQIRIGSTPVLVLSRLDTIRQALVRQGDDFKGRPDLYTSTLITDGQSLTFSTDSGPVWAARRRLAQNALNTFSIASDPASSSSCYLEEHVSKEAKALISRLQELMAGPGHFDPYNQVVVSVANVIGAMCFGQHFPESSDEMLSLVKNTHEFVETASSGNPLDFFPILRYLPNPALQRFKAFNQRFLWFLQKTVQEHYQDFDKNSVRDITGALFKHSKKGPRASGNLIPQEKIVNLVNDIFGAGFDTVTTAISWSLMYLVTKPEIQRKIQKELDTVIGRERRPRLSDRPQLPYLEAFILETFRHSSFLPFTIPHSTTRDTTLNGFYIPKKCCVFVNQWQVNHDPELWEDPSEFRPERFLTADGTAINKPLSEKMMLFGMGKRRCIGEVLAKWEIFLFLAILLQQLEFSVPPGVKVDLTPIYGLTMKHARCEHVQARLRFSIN
In short: (§2)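 Recombinant CYP isoforms, each with its fluorogenic substrate: CYP1A2 and CYP2C19 with CEC, CYP2C9 and CYP2D6 with MFC, CYP3A4 with BFC. Read as percentage inhibition of control, standard contract assays.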

[5] = Cytotoxicity against human HepG2 cells assessed as reduction in mitochondrial membrane potential at 1 uM after 72 hrs by fluorescent image analysis relative to untreated control; format: cell-based; conditions: read-out: INH; in short: as §1
CYP2C9 = CYP2C9 (Homo sapiens, UniProt P11712); test: Inhibition of human recombinant CYP2C9 using MFC as substrate at 10 uM incubated for 40 mins by fluorimetry relative to control; format: ADME; conditions: recombinant CYP2C9, probe MFC; in short: as §2
hERG (KCNH2) [6] = target: T3, hERG (KCNH2) (Homo sapiens, UniProt Q12809); test: in vitro; conditions: CHO-K1 cells expressing human ERG
CYP2C19 = CYP2C19 (Homo sapiens, UniProt P33261); test: Inhibition of human recombinant CYP2C19 using CEC as substrate at 10 uM incubated for 50 mins by fluorimetry relative to control; format: ADME; conditions: recombinant CYP2C19, probe CEC; in short: as §2
[7] = target: T1, Human immunodeficiency virus type 1 integrase; test: Inhibition of HIV1 integrase strand transfer activity using 5'[digoxigenin]-GACCCTTTTAGTCAGTGTGGAAAATCTCTAGCA-3' as substrate incubated for 1 hr by ELISA
In short: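 ELISA with a 3'-biotin oligo and a 5'-digoxigenin partner oligo. Overall assay uses the full complementary oligo; strand transfer uses a precleaved oligo lacking the 3'-GT. Integrase at 160 nM final, annealed oligos 7 nM, in 10 mM MgCl2, 5 mM DTT, 20 mM HEPES pH 7.5, 0.5% PEG, 15% DMSO. Run 1 h at 37 °C, products denatured with NaOH, detected on avidin plates.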

HepG2 [8] = test: Cytotoxicity against human HepG2 cells assessed as increase in intracellular free calcium level at 30 uM after 72 hrs by fluorescent image analysis relative to untreated control; format: cell-based; conditions: hepg2, 72 h; in short: as §1
[9] = tested on: Human immunodeficiency virus 1; test: Selectivity ratio of EC50 for raltegravir resistant HIV1 harboring integrase G140S/Q148H double mutant infected in human MT4 cells to EC50 for wild type HIV1 3B infected in human MT4 cells; format: functional
In short: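 MT-4 cells were infected with 100–300 CCID₅₀ of virus stock (titrated in MT-4 cells) in the presence of 5-fold serial drug dilutions. EC₅₀ is the concentration giving 50% protection against virus-induced cytopathic effect, read by MTT reduction (MT-4/MTT assay). The value is the fold-change in EC₅₀ for each mutant strain relative to the wild-type HIV-1 strain.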

[10] = tested on: Human immunodeficiency virus 1; test: Antiviral activity against HIV1 3B infected in human MT4 cells assessed as reduction in virus-induced cytopathic effect by MTT assay; format: functional, organism-based; conditions: Human immunodeficiency virus 1, 3B
In short: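 MT-4 cells infected with 100-300 CCID50 of HIV-1 IIIB, in the presence of 5-fold serial dilutions of compound. Cytopathic effect read by MTT reduction to formazan, measured spectrophotometrically. EC50 is the concentration giving 50% protection against virus-induced CPE.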

[11] = Partition coefficient , log D of the compound in n-octanol/PBS at pH 7.4; format: physicochemical
In short: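 Log D measured by n-octanol/PBS partition at pH 7.4, in a standard contract assay.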

hERG (KCNH2) [12] = target: T3, hERG (KCNH2); test: in vitro; conditions: CHO-K1 cells expressing human ERG; remark: listed apart in the source
[13] = Plasma protein binding in human at 10 uM incubated for 4 hrs by equilibrium dialysis method; format: ADME, cell-free; conditions: read-out: PPB
In short: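 Human plasma protein binding, given as percent bound and percent recovery, in a standard contract assay.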

T3 sequence (Q12809 whole entry): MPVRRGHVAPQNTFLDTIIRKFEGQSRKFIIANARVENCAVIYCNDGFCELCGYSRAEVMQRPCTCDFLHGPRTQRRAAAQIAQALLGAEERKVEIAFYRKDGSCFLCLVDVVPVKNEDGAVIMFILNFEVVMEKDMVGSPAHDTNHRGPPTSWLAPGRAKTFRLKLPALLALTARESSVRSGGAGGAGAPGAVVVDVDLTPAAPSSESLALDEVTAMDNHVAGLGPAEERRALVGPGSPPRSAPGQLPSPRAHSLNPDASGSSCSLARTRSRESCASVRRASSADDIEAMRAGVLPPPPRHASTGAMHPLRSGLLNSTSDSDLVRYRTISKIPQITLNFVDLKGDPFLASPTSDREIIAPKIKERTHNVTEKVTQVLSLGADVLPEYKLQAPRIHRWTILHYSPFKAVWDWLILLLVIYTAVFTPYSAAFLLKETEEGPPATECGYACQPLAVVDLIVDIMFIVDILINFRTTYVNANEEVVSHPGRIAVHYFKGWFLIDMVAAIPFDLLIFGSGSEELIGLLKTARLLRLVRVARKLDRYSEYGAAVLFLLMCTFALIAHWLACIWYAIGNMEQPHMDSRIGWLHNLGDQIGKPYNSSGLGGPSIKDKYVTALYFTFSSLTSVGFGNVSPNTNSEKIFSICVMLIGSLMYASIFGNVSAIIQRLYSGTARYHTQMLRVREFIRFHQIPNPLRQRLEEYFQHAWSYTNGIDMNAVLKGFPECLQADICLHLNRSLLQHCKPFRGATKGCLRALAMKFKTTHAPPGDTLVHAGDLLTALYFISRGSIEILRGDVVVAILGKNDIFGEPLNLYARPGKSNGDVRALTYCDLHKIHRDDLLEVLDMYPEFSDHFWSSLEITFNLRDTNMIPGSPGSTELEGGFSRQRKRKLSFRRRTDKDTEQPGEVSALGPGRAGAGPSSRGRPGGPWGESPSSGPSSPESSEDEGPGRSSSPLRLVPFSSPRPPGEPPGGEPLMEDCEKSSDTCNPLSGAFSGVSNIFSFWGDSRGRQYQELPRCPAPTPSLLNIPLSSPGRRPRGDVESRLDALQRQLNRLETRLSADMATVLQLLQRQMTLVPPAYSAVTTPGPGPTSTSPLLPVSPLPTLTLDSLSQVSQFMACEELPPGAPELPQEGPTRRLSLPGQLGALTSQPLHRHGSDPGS
T1 sequence (Q7ZJM1 whole entry): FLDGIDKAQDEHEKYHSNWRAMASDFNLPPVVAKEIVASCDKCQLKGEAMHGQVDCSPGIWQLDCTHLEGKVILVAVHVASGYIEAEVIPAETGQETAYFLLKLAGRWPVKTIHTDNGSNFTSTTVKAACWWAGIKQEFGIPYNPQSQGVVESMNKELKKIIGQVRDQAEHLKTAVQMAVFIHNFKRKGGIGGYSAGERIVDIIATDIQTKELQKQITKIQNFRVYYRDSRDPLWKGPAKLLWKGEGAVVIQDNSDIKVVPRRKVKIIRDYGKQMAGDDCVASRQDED
Sequence of CYP2C19 (P33261 whole entry): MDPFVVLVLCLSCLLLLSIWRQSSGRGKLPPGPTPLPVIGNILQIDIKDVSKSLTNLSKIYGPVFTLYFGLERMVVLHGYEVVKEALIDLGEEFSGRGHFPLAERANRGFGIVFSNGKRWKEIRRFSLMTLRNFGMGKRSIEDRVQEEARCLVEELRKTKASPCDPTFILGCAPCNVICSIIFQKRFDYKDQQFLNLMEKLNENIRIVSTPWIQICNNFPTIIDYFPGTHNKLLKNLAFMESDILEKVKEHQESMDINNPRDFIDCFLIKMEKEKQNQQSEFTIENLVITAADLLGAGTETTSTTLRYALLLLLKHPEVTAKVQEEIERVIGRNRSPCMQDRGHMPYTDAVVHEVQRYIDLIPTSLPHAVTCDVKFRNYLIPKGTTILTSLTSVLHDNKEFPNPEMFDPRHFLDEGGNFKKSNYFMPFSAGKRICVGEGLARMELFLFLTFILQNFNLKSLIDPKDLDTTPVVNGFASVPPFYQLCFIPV
Sequence of CYP2C9 (P11712 whole entry): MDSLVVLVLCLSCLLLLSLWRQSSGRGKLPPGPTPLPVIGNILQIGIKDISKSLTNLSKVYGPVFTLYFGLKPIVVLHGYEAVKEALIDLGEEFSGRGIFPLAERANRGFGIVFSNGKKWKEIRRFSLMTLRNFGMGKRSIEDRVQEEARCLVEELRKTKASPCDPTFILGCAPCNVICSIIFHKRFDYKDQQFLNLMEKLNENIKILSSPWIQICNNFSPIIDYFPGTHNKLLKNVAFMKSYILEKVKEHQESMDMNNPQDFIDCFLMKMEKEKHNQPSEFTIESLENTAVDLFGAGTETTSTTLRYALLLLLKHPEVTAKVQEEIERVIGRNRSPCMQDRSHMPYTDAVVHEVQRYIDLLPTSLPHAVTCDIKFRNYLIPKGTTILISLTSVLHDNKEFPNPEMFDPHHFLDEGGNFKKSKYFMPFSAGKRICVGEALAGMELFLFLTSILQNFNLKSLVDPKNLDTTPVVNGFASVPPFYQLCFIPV

## CCCCCCNC(=O)C1C(=O)N(O)C(=O)c2ccccc21 (configuration not stated)
[1]
  IC50: 510 nM
[2]
  cytotoxicity at 72 h, 100 µM: 33.9%
HepG2 [3]
  Activity: 32.3%
MDCK-II
  inhibition: 2%
[4]
  cytotoxicity at 72 h, 100 µM: 26.8%
CYP1A2
  inhibition at 0.5 h, 10 µM: 12.7%
[5]
  cytotoxicity at 72 h, 1 µM: 5.7%
CYP2C9
  inhibition at 40 min, 10 µM: 25.3%
hERG (KCNH2) [6]
  inhibition at 5 min, 10 µM: 19.4%
CYP2C19
  inhibition at 50 min, 10 µM: 9.3%
[7]
  IC50: 195 nM
HepG2 [8]
  Activity: 5.8%
[9]
  Ratio EC50: 1
[10]
  EC50: 2700 nM
[11]
  logD: 1.26
hERG (KCNH2) [12]
  inhibition at 5 min, 0.1 µM: 5.8%
[13]
  fraction unbound at 4 h, 10 µM: 0.001
